Converted amounts (≈) assume the structure as drawn. The source made the active and inactive calls. No cut-off for these calls is given here.
Legend:
[1] = test system: BT-549; test: Cytotoxicity against human BT549 cells at 100 ug/ml […] by MTT assay; format: cell-based
[2] = test system: HeLa; test: Cytotoxicity against human HeLa cells at 100 ug/ml […] by MTT assay; format: cell-based
[3] = test system: Rattus norvegicus; test: Antiinflammatory activity in albino rat assessed as inhibition of carrageenan-induced paw edema at 100 mg/kg, po administered 1 hr prior to carrageenan-challenge measured after 3 hrs relative to control; format: functional
How it was run: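 Charles Foster albino rats of either sex (150–200 g, pregnant females excluded), six per group, dosed orally; 1 h later 0.2 mL of 1% carrageenan in 0.9% NaCl injected into right hind paw subplantar tissue. Paw volume read by plethysmometer at injection and 3 h later. Control group received carrageenan only. % inhibition = 1–Dt/Dc×100. Mean ± S.D.; one-way ANOVA with Tukey's test.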

[4] = test system: COLO 205; test: Induction of apoptosis in human COLO205 cells assessed as zeiosis at IC50 after 48 hrs by Hoechst 33258 staining-based inverted microscopic analysis; format: functional, cell-based
How it was run: (§1)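 COLO-205 cells seeded at 10⁵ cells/ml and grown to 70-80% confluency. Treated at IC₅₀ dose for 48 h. Fixed in 4% formaldehyde for 30 min at room temperature, stained with Hoechst 33258 for 15 min, washed three times with PBS. Imaged by inverted fluorescence microscope (excitation 340-380 nm, emission 465 nm) at 400x and scored for nuclear morphology.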

[5] = Antitumor activity against mouse EAC […] Swiss albino mouse assessed as change in body weight at 100 mg/kg, ip administered everyday from day 10 to day 14 measured on day 12 (reference value: 22.03 +/- 1.67%); format: functional, Ehrlich; settings: route intraperitoneal
[6] = test system: COLO 205; test: Inhibition of NF-kappaB in human COLO205 cells assessed as Bcl-2 down regulation at IC50 after 48 hrs by RT-PCR analysis; format: cell-based
How it was run: (§2)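 About 4x10⁶ COLO-205 cells/well treated at IC₅₀ dose for 48 h. Total RNA extracted with TRI Reagent and quantified. Bcl-2 and Bax measured by RT-PCR against GAPDH (40 cycles: 94 °C, 55 °C, 72 °C). Products run on 1.5% agarose gel and quantified by band densitometry.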

[7] = test system: COLO 205; test: Cytotoxicity against human COLO205 cells […] by MTT assay; format: functional, cell-based
[8] = test system: ACHN; test: Cytotoxicity against human ACHN cells […] by MTT assay; format: functional, cell-based
[9] = Antitumor activity against mouse EAC […] Swiss albino mouse assessed as change in body weight at 100 mg/kg, ip administered on day 10 measured on day 15 (reference value: 22.03 +/- 1.67%); format: functional, Ehrlich; settings: route intraperitoneal
[10] = test system: COLO 205; test: Induction of apoptosis in human COLO205 cells assessed as late apoptotic cells at IC50 after 48 hrs by acridine orange-ethidium bromide staining assay; format: functional, cell-based
How it was run: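 COLO-205 cells seeded at 10⁵ cells/ml, grown 24 h, then treated at IC₅₀ dose for 48 h. Floating and trypsinized adherent cells pooled, spun at 129 g for 5 min and washed in PBS. Stained with 1:1 acridine orange/ethidium bromide and viewed by fluorescence microscopy at 400x (green viable, orange-red apoptotic).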

[11] = Antitumor activity against mouse EAC […] Swiss albino mouse assessed as increase in life span at 100 mg/kg, ip relative to vehicle-treated control; format: functional, Ehrlich; settings: route intraperitoneal
How it was run: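 Female Swiss albino mice (6–8 weeks), six per group, inoculated i.p. on day 0 with 1×10⁶ viable EAC cells from donor ascites. Drug suspended in 0.25% CMC, given i.p. at 0.1 ml/10 g on days 10–14. Survival was monitored twice daily for 44 days. ILS(%) = [(MST treated/MST control) − 1]×100, where MST is total days survived divided by the number of animals.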

[12] = test system: BT-549; test: Cytotoxicity against human BT549 cells after 24 hrs by MTT assay; format: functional, cell-based; settings: BT-549, 24 h
[13] = test system: COLO 205; test: Induction of apoptosis in human COLO205 cells assessed as karyopyknosis at IC50 after 48 hrs by Hoechst 33258 staining-based inverted microscopic analysis; format: functional, cell-based; how it was run: as §1
[14] = test system: COLO 205; test: Inhibition of NF-kappaB in human COLO205 cells assessed as Bax up-regulation at IC50 after 48 hrs by RT-PCR analysis; format: cell-based; how it was run: as §2
[15] = test system: COLO 205; test: Induction of apoptosis in human COLO205 cells assessed as nuclear fragmentation at IC50 after 48 hrs by Hoechst 33258 staining-based inverted microscopic analysis; format: functional, cell-based; how it was run: as §1
[16] = test system: HeLa; test: Cytotoxicity against human HeLa cells after 24 hrs by MTT assay; format: functional, cell-based

| Structure (SMILES) | Activity [1] [%] | Activity [2] [%] | inhibition in vivo at 100 mg/kg [3] [%] | also measured |
| --- | --- | --- | --- | --- |
| Cc1cc(=O)[nH]c2cc(N3C(=O)CSC3c3ccco3)ccc12 (stereo unspecified) | 49.658 | 41.188 | 5.16 |  |
| Cc1cc(=O)[nH]c2cc(N3C(=O)CSC3c3ccc(Br)s3)ccc12 (stereo unspecified) | 52.34 | 33.267 | 24 |  |
| Cc1cc(=O)[nH]c2cc(N3C(=O)CSC3c3cccc(F)c3)ccc12 (stereo unspecified) | 50.052 | 52.738 | 23.6 |  |
| Cc1cc(=O)[nH]c2cc(N3C(=O)CSC3c3cccnc3)ccc12 (stereo unspecified) | 29.032 | 34.851 | 6.81 |  |
| Cc1cc(=O)[nH]c2cc(N3C(=O)CSC3c3ccccc3[N+](=O)[O-])ccc12 (stereo unspecified) | 44.953 | 28.316 | 24.1 |  |
| Cc1cc(=O)[nH]c2cc(N3C(=O)CSC3c3ccccc3Br)ccc12 (stereo unspecified) | 38.709 | 44.279 | 14 |  |
| COc1ccc(C2SCC(=O)N2c2ccc3c(C)cc(=O)[nH]c3c2)cc1 (stereo unspecified) | 39.334 | 47.326 | 21.4 |  |
| Cc1cc(=O)[nH]c2cc(N3C(=O)CSC3c3ccccc3)ccc12 (stereo unspecified) | 71.578 | 74.85 | 17.8 | Activity [4]: Active; Activity [5]: 10.65%; inhibition [6]: Active; IC50 [7]: 31.4 µg/mL (≈ 93.3 µM); IC50 [8]: 78.9 µg/mL (≈ 234 µM); Activity [9]: 5.93%; Activity [10]: Active; Activity [11]: 60.57%; MST [11]: 29.16 days; IC50 [12]: 39.3 µg/mL (≈ 117 µM); Activity [13]: Active; inhibition [14]: Active; Activity [15]: Active; IC50 [16]: 35.1 µg/mL (≈ 104 µM) |
| Cc1cc(=O)[nH]c2cc(N3C(=O)CSC3c3cccc(Cl)c3)ccc12 (stereo unspecified) | 44.849 | 44.158 | 23.3 |  |
| Cc1cc(=O)[nH]c2cc(N3C(=O)CSC3c3ccccc3F)ccc12 (stereo unspecified) | 40.062 | 59.6 | 20.4 |  |
| Cc1cc(=O)[nH]c2cc(N3C(=O)CSC3c3ccccc3Cl)ccc12 (stereo unspecified) | 61.394 | 52.496 | 14.5 |  |
| COc1ccc(C2SCC(=O)N2c2ccc3c(C)cc(=O)[nH]c3c2)cc1OC (stereo unspecified) | 31.737 | 30.492 | 20.6 |  |
| Cc1cc(=O)[nH]c2cc(N3C(=O)CSC3c3ccc(F)cc3)ccc12 (stereo unspecified) | 43.311 | 14.231 | 19 |  |
| Cc1cc(=O)[nH]c2cc(N3C(=O)CSC3N3CCOCC3)ccc12 (stereo unspecified) | 25.274 | 23.662 | 1.75 |  |
| O=c1[nH]cc(F)c(=O)[nH]1 [FLUOROURACIL] |  |  |  | IC50 [7]: 4.56 µg/mL (≈ 35.1 µM); IC50 [8]: 9.87 µg/mL (≈ 75.9 µM) |
| Cc1cc(=O)[nH]c2cc(N3C(=O)CSC3/C=C/c3ccccc3)ccc12 (stereo unspecified) | 38.837 | 42.057 | 20.8 |  |

| Structure (SMILES) | Activity [1] [%] | Activity [2] [%] | inhibition in vivo at 100 mg/kg [3] [%] | also measured |
| --- | --- | --- | --- | --- |
| Cc1cc(=O)[nH]c2cc(N3C(=O)CSC3c3ccc(O)cc3)ccc12 (stereo unspecified) | 42.143 | 68.91 | 22.9 |  |
| Cc1ccc(C2SCC(=O)N2c2ccc3c(C)cc(=O)[nH]c3c2)s1 (stereo unspecified) | 22.023 | 31.485 | 15.8 |  |
| Cc1cc(=O)[nH]c2cc(N3C(=O)CSC3c3ccncc3)ccc12 (stereo unspecified) | 22.176 | 20.343 | 7.62 |  |
| Cc1cc(=O)[nH]c2cc(N3C(=O)CSC3c3ccc(N(C)C)cc3)ccc12 (stereo unspecified) | 29.327 | 33.267 | 13.3 |  |
| Cc1cc(=O)[nH]c2cc(N3C(=O)CSC3c3cccc(O)c3)ccc12 (stereo unspecified) | 18.522 | 71.485 | 14.3 |  |
| COc1cc(C2SCC(=O)N2c2ccc3c(C)cc(=O)[nH]c3c2)ccc1O (stereo unspecified) | 54.11 | 41.028 | 12.4 |  |
| Cc1cc(=O)[nH]c2cc(N3C(=O)CSC3c3ccccn3)ccc12 (stereo unspecified) | 18.028 | 20 | 7.5 |  |
| Cc1cc(=O)[nH]c2cc(N3C(=O)CSC3c3ccc([N+](=O)[O-])cc3)ccc12 (stereo unspecified) | 40.478 | 54.851 | 25.2 |  |
| Cc1cc(=O)[nH]c2cc(N3C(=O)CSC3c3ccccc3O)ccc12 (stereo unspecified) | 44.328 | 43.168 | 16.4 |  |
| Cc1cc(=O)[nH]c2cc(N3C(=O)CSC3c3ccc(Cl)cc3)ccc12 (stereo unspecified) | 46.201 | 20.198 | 13 |  |
| Cc1cc(=O)[nH]c2cc(N3C(=O)CSC3N3CCCCC3)ccc12 (stereo unspecified) | 31.949 | 29.394 | 2.77 |  |
| Cc1ccc(C2SCC(=O)N2c2ccc3c(C)cc(=O)[nH]c3c2)o1 (stereo unspecified) | 31.114 | 27.453 | 10.1 |  |
| Cc1cc(=O)[nH]c2cc(N3C(=O)CSC3c3ccc(Br)o3)ccc12 (stereo unspecified) | 42.357 | 31.332 | 23.3 |  |
| Cc1cc(=O)[nH]c2cc(N3C(=O)CSC3c3cccc(Br)c3)ccc12 (stereo unspecified) | 40.062 | 56.633 | 22.7 |  |
| Cc1cc(=O)[nH]c2cc(N3C(=O)CSC3c3ccc(Br)cc3)ccc12 (stereo unspecified) | 42.663 | 65.742 | 12.4 |  |

— ChEMBL document CHEMBL2375332, “Novel quinolone substituted thiazolidin-4-ones as anti-inflammatory, anticancer agents: design, synthesis and biological screening” (Eur J Med Chem, 2013)
